Test results reported in ChEMBL document CHEMBL3286382, “Synthesis and biological evaluation of imidazo[1,2-a]pyrimidines and imidazo[1,2-a]pyridines as new inhibitors of the Wnt/β-catenin signaling” (Eur J Med Chem, 2014).
Active and inactive are the calls of the source. The calls are words filed in the database; no cut-off is given here.

Assays:
HT-29 [1] = assay: Inhibition of Wnt signaling in human HT29 cells assessed as inhibition of beta-catenin-mediated Tcf/Lef transcriptional activity after 24 hrs by dual luciferase reporter gene assay relative to control; type: cell-based; conditions: HT-29, 24 h
HT-29 [2] = assay: Antiproliferative activity against human HT-29 cells after 72 hrs by MTT assay; type: functional; conditions: HT-29, 72 h
Summary of the method: (§1)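 Cells grown in DMEM with 10% FBS, penicillin G, streptomycin and L-glutamine, seeded 7 x 10^3 per well, left 24 h, then exposed to scalar concentrations in complete medium for 72 h at 37 °C, 5% CO2. Viability read by MTT; IC50 taken as the concentration giving 50% inhibition of proliferation.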

LoVo = assay: Antiproliferative activity against human LoVo cells after 72 hrs by MTT assay; type: functional; summary of the method: as §1
HepG2 = assay: Antiproliferative activity against human HepG2 cells after 72 hrs by MTT assay; type: functional; conditions: HepG2, 72 h; summary of the method: as §1
A549 = assay: Antiproliferative activity against human A549 cells after 72 hrs by MTT assay; type: functional; conditions: A549, 72 h; summary of the method: as §1
HT-29 [3] = assay: Inhibition of Wnt signaling in human HT29 cells assessed as inhibition of beta-catenin-mediated Tcf/Lef transcriptional activity at 25 uM after 24 hrs by dual luciferase reporter gene assay relative to control; type: cell-based
Summary of the method: (§2)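 HT-29 cells (1.4 x 10^4) were co-transfected with 1 µg BAT-LUX, which carries 7 TCF sites and the siamois promoter driving firefly luciferase, plus 1 µg Renilla vector. Cells were then treated at 37 °C for 24 h, with or without the GSK-3β inhibitor LiCl. Dual-Glo readout; values are the mean firefly/Renilla ratio.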

HT-29 [4] = assay: Inhibition of Wnt signaling in human HT29 cells assessed as inhibition of beta-catenin-mediated Tcf/Lef transcriptional activity at 25 uM after 24 hrs by dual luciferase reporter gene assay relative to control in presence of GSK-3beta inhibitor LiCl; type: cell-based; summary of the method: as §2
HT-29 [5] = assay: Inhibition of Wnt/beta-catenin signaling in human HT29 cells assessed as […] in axin2 mRNA expression at 25 uM after 24 hrs by quantitative real-time PCR assay; type: cell-based
Summary of the method: (§3)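 Total RNA was extracted with TRIzol from HT-29 cells treated for 24 h. Transcripts were measured by real-time RT-PCR with GUS as the reference gene, and expression was expressed relative to untreated cells.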

HT-29 [6] = assay: Inhibition of Wnt/beta-catenin signaling in human HT29 cells assessed as GSK3-beta dephosphorylation at Ser21/Ser9 residues at 25 uM after 24 hrs by Western blot analysis; type: cell-based
Summary of the method: (§4)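 After 24 h exposure, HT-29 cells were washed in cold PBS, lysed on ice for 30 min and cleared at 15 000 g, 4 °C. 10 µg protein was run on 12% SDS-PAGE and transferred to PVDF. Blots were probed with specific primary antibodies, then peroxidase-labelled secondaries, and developed by ECL. β-actin re-probing served as the loading control.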

HT-29 [7] = assay: Inhibition of Wnt signaling in human HT29 cells assessed as increase in cytoplasmic beta-catenin at 25 uM after 24 hrs by fluorescence microscopy; type: cell-based
Summary of the method: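 Cells were fixed in cold 4% formaldehyde for 15 min and stained with anti-β-catenin (mouse, 1:50), then an Alexa-conjugated secondary, with DAPI counterstain. Images were taken on a video-confocal microscope with a 60x objective.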

HT-29 [8] = assay: Inhibition of Wnt signaling in human HT29 cells assessed as beta-catenin dephosphorylation at S33/37/T41 residues at 25 uM after 24 hrs by Western blot analysis; type: cell-based; summary of the method: as §4
HT-29 [9] = assay: Inhibition of Wnt/beta-catenin signaling in human HT29 cells assessed as […] protein level at 25 uM after 24 hrs by Western blot analysis; type: cell-based; summary of the method: as §4
HT-29 [10] = assay: Inhibition of Wnt/beta-catenin signaling in human HT29 cells assessed as downregulation of cyclin D1 protein expression at 25 uM after 24 hrs by Western blot analysis; type: cell-based; summary of the method: as §4
HT-29 [11] = assay: Inhibition of Wnt/beta-catenin signaling in human HT29 cells assessed as increase in p21 protein expression at 25 uM after 24 hrs by Western blot analysis; type: cell-based; summary of the method: as §4
HT-29 [12] = assay: Inhibition of Wnt/beta-catenin signaling in human HT29 cells assessed as downregulation of cyclin B1 protein expression at 25 uM after 24 hrs by Western blot analysis; type: cell-based; summary of the method: as §4
HT-29 [13] = assay: Inhibition of Wnt/beta-catenin signaling in human HT29 cells assessed as increase in phosphorylated c-myc level at 25 uM after 24 hrs by Western blot analysis; type: cell-based; summary of the method: as §4
HT-29 [14] = assay: Inhibition of Wnt/beta-catenin signaling in human HT29 cells assessed as decrease in TCF4 mRNA expression at 25 uM after 24 hrs by quantitative real-time PCR assay; type: cell-based; summary of the method: as §3
HT-29 [15] = assay: Inhibition of Wnt/beta-catenin signaling in human HT29 cells assessed as effect on c-myc mRNA expression at 25 uM after 24 hrs by quantitative real-time PCR assay; type: cell-based; summary of the method: as §3
HT-29 [16] = assay: Cell cycle arrest in human HT-29 cells assessed as accumulation of cells at G1 phase at 25 uM after 24 hrs by flow cytometry; type: functional, cell-based
Summary of the method: (§5)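 Exponentially growing HT-29 cells (1.5 × 10^5) were treated with the compounds for 24 h, then collected and fixed in ice-cold 70% ethanol. Fixed cells were treated with lysis buffer holding RNase A and 0.1% Triton X-100, stained with PI and analysed for DNA content by flow cytometry.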

HT-29 [17] = assay: Cell cycle arrest in human HT-29 cells assessed as reduction of cells in S phase at 25 uM after 24 hrs by flow cytometry; type: functional, cell-based; summary of the method: as §5
HT-29 [18] = assay: Cell cycle arrest in human HT-29 cells assessed as reduction of cells in G2/M phase at 25 uM after 24 hrs by flow cytometry; type: functional, cell-based; summary of the method: as §5
Danio rerio [19] = species on record: Danio rerio; assay: Toxicity in zebrafish larvae assessed as mortality at 5 to 25 uM treated for 7 days; type: organism-based; conditions: in vivo, 168 h
Summary of the method: (§6)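 Wild-type zebrafish larvae raised under standard conditions were exposed to compounds dissolved in E3 medium. The medium containing compound was renewed every day for 7 days. The read-out was survival rate (mortality) at the end of exposure.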

Danio rerio [20] = species on record: Danio rerio; assay: Toxicity in zebrafish larvae assessed as mortality at 1 uM treated for 7 days; type: organism-based; conditions: in vivo, 168 h; summary of the method: as §6
[21] = Antiproliferative activity against human fibroblasts after 72 hrs by MTT assay; type: cell-based, Fibroblast
Danio rerio [22] = species on record: Danio rerio; assay: Inhibition of Wnt/beta-catenin signaling in zebrafish larvae assessed as inhibition of Tcf/Lef transcriptional activity at 10 uM after 72 hrs by GFP reporter assay; type: functional, organism-based
Summary of the method: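 TCF/LEF-GFP reporter zebrafish were exposed from 24 hours post-fertilization for 72 h, with compounds dissolved in E3 medium that was renewed daily. GFP in the head and intestine was imaged by fluorescence stereomicroscope at 8X, alongside bright-field images.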

SMILES	IC50 (HT-29 [1]) [µM]	GI50 (HT-29 [2]) [µM]	GI50 (LoVo) [µM]	GI50 (HepG2) [µM]	GI50 (A549) [µM]	also measured
CC(C)Cn1c(SCc2ccccc2)nc(N)cc1=O	30.7	> 100	68	77	83.3	
Cc1ccn2cc(-c3ccc(NC(=O)c4ccccc4C(=O)O)cc3)nc2c1	> 100	> 100			> 100	
Cc1ccc2nc(-c3ccc(N)cc3)cn2c1	52.6	82.9	65.2	> 100	> 100	
Nc1cc(=O)n(Cc2ccccc2)c(SCc2ccccc2)n1	54.3	100	84.9	97.8	> 100	
Nc1cc(OCc2ccccc2)nc(SCc2ccccc2)n1	> 100	53.9	53.7	49	46.2	
Cc1ccc2nc(-c3ccc([N+](=O)[O-])cc3)cn2c1	6.2	> 100	> 100	> 100	> 100	inhibition (HT-29 [3]): Active; inhibition (HT-29 [4]): Active; inhibition (HT-29 [5]): Active; inhibition (HT-29 [6]): inactive; inhibition (HT-29 [7]): Active
CC(=O)Nc1cc(OCC(C)C)nc(SCc2ccccc2)n1	> 100	35.7	53.9	64.4	19.9	
CCCSc1nc(NC(C)=O)cc(OCc2ccccc2)n1	81.8	59.9	54.9	75.1	75.7	
CCCSc1nc(N)cc(OCc2ccccc2)n1	22.3	88.2	54.2	87.1	51	
Cc1ccc2nc(-c3ccc(NCc4ccccc4)cc3)cn2c1	11.1	8.8		> 100	56.1	inhibition (HT-29 [3]): Active; inhibition (HT-29 [4]): Active; inhibition (HT-29 [5]): Active; inhibition (HT-29 [8]): Active; inhibition (HT-29 [6]): inactive; inhibition (HT-29 [9]): Active; inhibition (HT-29 [10]): Active; inhibition (HT-29 [11]): Active; inhibition (HT-29 [12]): Active; inhibition (HT-29 [13]): Active; inhibition (HT-29 [14]): Active; inhibition (HT-29 [15]): inactive; Activity (HT-29 [16]): inactive; Activity (HT-29 [17]): inactive; Activity (HT-29 [18]): inactive; Activity (Danio rerio [19]): Toxic; Activity (Danio rerio [20]): Non-toxic; GI50 at 72 h [21]: > 100 µM
CNc1ccc(-c2cn3c(OC)cc(OC)nc3n2)cc1	72.2	> 100	> 100	> 100	> 100	
COc1cc(OC)n2cc(-c3ccc(N)cc3)nc2n1	14.3	> 100	> 100	> 100	> 100	
Cc1cc(O)n2cc(-c3ccc([N+](=O)[O-])cc3)nc2n1	10.4	90.1	87.6	> 100	38.9	inhibition (HT-29 [3]): Active; inhibition (HT-29 [4]): Active; inhibition (HT-29 [5]): Active; inhibition (HT-29 [6]): inactive; inhibition (HT-29 [9]): Active; inhibition (HT-29 [10]): Active; inhibition (HT-29 [11]): Active; inhibition (HT-29 [12]): Active; inhibition (HT-29 [13]): Active; inhibition (HT-29 [14]): Active; inhibition (HT-29 [15]): inactive; inhibition (HT-29 [7]): Active; Activity (HT-29 [16]): inactive; Activity (HT-29 [17]): inactive; Activity (HT-29 [18]): inactive; GI50 at 72 h [21]: > 100 µM
O=C(Nc1cccc2cccnc12)c1ccc(N2C(=O)[C@@H]3[C@H](C2=O)[C@@H]2C=C[C@H]3C2)cc1		> 100	63.1	95.4	> 100	inhibition (HT-29 [3]): Active; inhibition (HT-29 [4]): Active; inhibition (HT-29 [5]): Active; inhibition (Danio rerio [22]): Active
